Experiments:
Format in all cases: functional
K562 = assay: Antiproliferative activity against human K562 cells
In short: (§1)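 HUVEC and K562 (DSM ACC 10) cells were exposed to compounds and growth was scored against untreated controls. The readout is GI50, the concentration that cuts growth of treated cells to half that of untreated cells.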

HUVEC = assay: Antiproliferative activity against HUVEC cells; details: Homo sapiens; in short: as §1
HeLa = assay: Cytotoxicity against human HeLa cells
In short: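 HeLa cervix carcinoma cells (DSM ACC 57) were treated with compounds. The readout is CC50, the concentration that kills 50% of treated cells.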

## C/C=C(\C)C(=O)NCC(C)C
K562
  GI50: > 300 µM
HUVEC
  GI50: > 300 µM
HeLa
  CC50: > 300 µM

## CC(=O)N1CCc2c([nH]c3ccccc23)C1
K562
  GI50: 33.3 µM
HUVEC
  GI50: 41.1 µM
HeLa
  CC50: 23.8 µM

## CC1=CC(=O)/C(=C(\C)N)C(=O)O1
K562
  GI50: 9 µM
HUVEC
  GI50: 68.2 µM
HeLa
  CC50: 104 µM

## Cc1ccc(NC(=O)c2ccc(CN3CCN(C)CC3)cc2)cc1Nc1nccc(-c2cccnc2)n1 [IMATINIB]
K562
  GI50: 0.17 µM
HUVEC
  GI50: 18.5 µM
HeLa
  CC50: 65.8 µM

## CC1=CC(=O)/C(=C(\C)NCCc2ccc(O)cc2)C(=O)O1 [FUSAMINE]
K562
  GI50: 37.6 µM
HUVEC
  GI50: 37.3 µM
HeLa
  CC50: 23.3 µM

## O=C(CO)c1cccn1CCc1ccc(O)cc1 [FUSARINE]
K562
  GI50: > 200 µM
HUVEC
  GI50: > 200 µM
HeLa
  CC50: > 200 µM

Reference: ChEMBL document CHEMBL2034865, “Cytotoxic alkaloids from Fusarium incarnatum associated with the mangrove tree Aegiceras corniculatum” (2012)
